We go through 22 molecules from ChEMBL document CHEMBL1151747, “Orally bioavailable isothioureas block function of the chemokine receptor CXCR4 in vitro and in vivo” (J Med Chem, 2008).

One may read the IC50 as the concentration needed to halve the response being measured. One may read the IC90 as the concentration needed for an effect of 90%. Broadly, the pKa is the negative logarithm of the acid dissociation constant. High values mean a weaker acid or stronger base, low ones a stronger acid or weaker base. Broadly, the logP is the decadic logarithm of the partition coefficient of the neutral form, usually between octanol and water. A higher logP goes with a more lipophilic compound. As usually defined, the logD is the decadic logarithm of the distribution of all forms, ionised or not, between an organic phase and buffer at a given pH. Lower therefore signals lower lipophilicity. What is called microsomal CLint is the capacity of the preparation to metabolise the compound, expressed as a volume cleared per time. One may read the solubility as the dissolved amount per volume that the medium holds. A low value points to a poorly soluble substance. By fraction unbound is commonly meant the share of the substance not bound to proteins or other matrix. Low values mean extensive binding, high ones weak binding. A word on the bioavailability: it is the share of a dose that reaches the circulation, judged against a reference dose that is usually intravenous. Read a high bioavailability as much systemic uptake. As usually defined, the Tmax is the time from dosing to the highest level. A word on the half-life: it is the time in which the quantity being followed falls by half. Higher therefore signals slow decline.

Data set [1] has as its target T1, C-X-C chemokine receptor type 4 (Homo sapiens, UniProt P61073). Kind of data set: Displacement of [125I]CXCL12 from CXCR4 in human CEM cells. Format: cell-based, CCRF-CEM. Put shortly:
(§1)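 Scintillation proximity assay. Membranes come from CEM cells (human CXCR4) or IR983F cells (rat CXCR4), prepared by homogenization in 20 mM HEPES, 1 mM EDTA pH 7.4 and stored at -80 °C. Nonspecific binding is defined with 400 nM unlabeled CXCL12. Incubation is 2 h at room temperature with shaking, then scintillation counting.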

Data set [2] addresses T1, C-X-C chemokine receptor type 4. As to the kind of experiment: Activity at CXCR4 in human CEM cells assessed as inhibition of CXCL12-induced calcium mobilization. Format: functional, cell-based, CCRF-CEM. Put shortly: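 CEM cells are loaded with 4 µM Fluo-4 for 1 h at 37 °C, washed, then preincubated with antagonist for 2 h. Wells are run in quadruplicate on FLIPR.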
In general terms: Calcium assays in cells follow changes in intracellular calcium, usually with a dye or a luminescent sensor.

Data set [3] deals with Human immunodeficiency virus 1. As to the kind of experiment: Antiviral activity against X4-tropic HIV1 3B assessed as inhibition of viral attachment. Format: functional, organism-based. Conditions: Human immunodeficiency virus 1, 3B.
The target of data set [4] is C-X-C chemokine receptor type 4 (Rattus norvegicus, UniProt O08565). Kind of data set: Displacement of [125I]CXCL12 from CXCR4 in rat IR983F cells. Format: cell-based. Put shortly:
as §1
Background: Loss of bound radioactivity is the signal in a displacement assay; it reports binding, not function.

The target of data set [5] is T2, Cytochrome P450 1A2 (Homo sapiens, UniProt P05177).
T2 sequence (P05177 whole entry): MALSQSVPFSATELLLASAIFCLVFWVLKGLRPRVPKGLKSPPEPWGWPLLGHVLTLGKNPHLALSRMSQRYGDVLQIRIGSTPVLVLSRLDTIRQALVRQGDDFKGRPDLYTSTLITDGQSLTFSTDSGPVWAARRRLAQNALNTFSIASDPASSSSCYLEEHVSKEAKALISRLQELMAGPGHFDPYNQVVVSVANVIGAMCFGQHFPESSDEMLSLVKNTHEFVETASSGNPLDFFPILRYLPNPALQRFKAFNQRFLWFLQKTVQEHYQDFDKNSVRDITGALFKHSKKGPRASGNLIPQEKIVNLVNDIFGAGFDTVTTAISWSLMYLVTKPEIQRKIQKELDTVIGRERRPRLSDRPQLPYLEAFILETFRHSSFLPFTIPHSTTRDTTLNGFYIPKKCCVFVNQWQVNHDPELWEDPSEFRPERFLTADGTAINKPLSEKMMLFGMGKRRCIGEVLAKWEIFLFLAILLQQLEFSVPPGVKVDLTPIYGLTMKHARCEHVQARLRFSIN
As to the kind of experiment: Inhibition of CYP1A2. The data set is classed as ADME.

Data set [6] addresses Cytochrome P450 2C9 (Homo sapiens, UniProt P11712). As to the kind of experiment: Inhibition of CYP2C9. Format: ADME.
Data set [7] has as its target Cytochrome P450 2C19 (Homo sapiens, UniProt P33261). Kind of data set: Inhibition of CYP2C19. Format: ADME.
The target of data set [8] is Cytochrome P450 2D6 (Homo sapiens, UniProt P10635). As to the kind of experiment: Inhibition of CYP2D6. The data set is classed as ADME.
Sequence of Cytochrome P450 2D6 (P10635 whole entry): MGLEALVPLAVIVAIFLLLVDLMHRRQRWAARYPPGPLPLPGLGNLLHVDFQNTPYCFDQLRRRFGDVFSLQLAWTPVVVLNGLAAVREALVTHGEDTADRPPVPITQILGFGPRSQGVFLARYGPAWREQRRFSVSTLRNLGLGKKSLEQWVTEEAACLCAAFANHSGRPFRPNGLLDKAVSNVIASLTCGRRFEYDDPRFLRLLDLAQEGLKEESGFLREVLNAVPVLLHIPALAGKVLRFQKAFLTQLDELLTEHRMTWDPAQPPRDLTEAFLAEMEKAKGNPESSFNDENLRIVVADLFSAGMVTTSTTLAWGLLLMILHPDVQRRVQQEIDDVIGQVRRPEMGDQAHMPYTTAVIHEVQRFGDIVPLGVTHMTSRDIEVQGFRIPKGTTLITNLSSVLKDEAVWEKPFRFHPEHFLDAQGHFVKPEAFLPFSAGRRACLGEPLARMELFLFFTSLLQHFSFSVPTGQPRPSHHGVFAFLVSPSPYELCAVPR
The target of data set [9] is Cytochrome P450 3A4 (Homo sapiens, UniProt P08684). As to the kind of experiment: Inhibition of CYP3A4. The data set is classed as ADME.
Sequence of Cytochrome P450 3A4 (P08684 whole entry): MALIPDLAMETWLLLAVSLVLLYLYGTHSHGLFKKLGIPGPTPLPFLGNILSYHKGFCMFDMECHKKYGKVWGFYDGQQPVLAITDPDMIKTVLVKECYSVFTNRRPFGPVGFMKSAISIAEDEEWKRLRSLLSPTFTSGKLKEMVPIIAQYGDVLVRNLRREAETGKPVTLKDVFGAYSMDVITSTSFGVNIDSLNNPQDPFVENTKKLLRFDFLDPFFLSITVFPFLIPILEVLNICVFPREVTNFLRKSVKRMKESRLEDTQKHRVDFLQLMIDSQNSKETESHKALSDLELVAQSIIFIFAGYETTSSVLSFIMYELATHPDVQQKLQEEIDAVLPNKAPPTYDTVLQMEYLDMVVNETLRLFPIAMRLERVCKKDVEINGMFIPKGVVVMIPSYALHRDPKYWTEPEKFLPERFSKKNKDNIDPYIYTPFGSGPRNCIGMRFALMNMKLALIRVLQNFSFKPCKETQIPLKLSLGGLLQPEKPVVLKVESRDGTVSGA
The nature of data set [10]: Dissociation constant, pKa of the compound. The data set is classed as physicochemical.
Data set [11] in a line: Partition coefficient, log P of the compound. The following applies: octanol/water. The data set is classed as physicochemical.
The nature of data set [12]: Distribution coefficient, log D of the compound. The data set is classed as physicochemical. Conditions: octanol/water.
Data set [13] can be described thus: Intrinsic clearance in human liver microsomes. The data set is classed as ADME, Microsome. Put shortly: (§2)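 Compound is incubated with human or rat liver microsomes; intrinsic clearance is given in µL min-1 mg-1.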
Data set [14] can be described thus: Intrinsic clearance in rat liver microsomes. The data set is classed as ADME, Microsome. Put shortly:
as §2
On the technique in general: Microsomes from liver hold many membrane-bound enzymes, among them those of drug oxidation.

Data set [15] in a line: Solubility in pH 1.0 buffer. The data set is classed as physicochemical.
The nature of data set [16]: Solubility in pH 6.8 buffer. Format: physicochemical.
The nature of data set [17]: Fraction unbound in human serum. Format: ADME, cell-free.
The nature of data set [18]: Fraction unbound in rat serum. The data set is classed as ADME, cell-free.
Data set [19] is described as follows: Oral bioavailability in Lewis rat at 10 mg/kg. Format: ADME, organism-based. The following applies: in vivo.
Data set [20] in a line: Tmax in Lewis rat at 10 mg/kg, po. The data set is classed as ADME, organism-based. Details: dose 10 mg/kg, route oral. Conditions: in vivo.
Data set [21] is described as follows: Half life in Lewis rat at 10 mg/kg, po. Format: ADME, organism-based. Details: dose 10 mg/kg, route oral. Conditions: in vivo.

T1 sequence (P61073 whole entry): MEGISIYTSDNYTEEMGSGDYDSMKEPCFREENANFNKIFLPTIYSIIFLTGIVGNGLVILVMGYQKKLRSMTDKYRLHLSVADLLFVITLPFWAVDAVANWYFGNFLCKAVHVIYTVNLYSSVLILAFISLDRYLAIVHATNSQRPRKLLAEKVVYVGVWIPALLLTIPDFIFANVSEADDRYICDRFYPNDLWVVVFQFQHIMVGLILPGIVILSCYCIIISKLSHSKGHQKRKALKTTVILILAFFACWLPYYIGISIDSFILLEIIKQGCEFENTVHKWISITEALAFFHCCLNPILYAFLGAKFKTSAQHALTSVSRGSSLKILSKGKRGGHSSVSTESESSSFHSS
Sequence of C-X-C chemokine receptor type 4 (Rattus norvegicus, UniProt O08565) (O08565 whole entry): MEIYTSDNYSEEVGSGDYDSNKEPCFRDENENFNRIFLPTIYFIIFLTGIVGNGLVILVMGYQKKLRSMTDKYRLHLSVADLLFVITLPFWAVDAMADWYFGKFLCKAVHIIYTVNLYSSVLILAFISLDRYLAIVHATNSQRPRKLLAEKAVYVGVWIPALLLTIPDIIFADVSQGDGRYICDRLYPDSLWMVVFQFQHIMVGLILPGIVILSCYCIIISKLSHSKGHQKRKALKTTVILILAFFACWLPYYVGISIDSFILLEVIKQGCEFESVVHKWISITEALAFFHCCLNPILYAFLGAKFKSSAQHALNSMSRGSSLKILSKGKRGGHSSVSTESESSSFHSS
Sequence of Cytochrome P450 2C9 (P11712 whole entry): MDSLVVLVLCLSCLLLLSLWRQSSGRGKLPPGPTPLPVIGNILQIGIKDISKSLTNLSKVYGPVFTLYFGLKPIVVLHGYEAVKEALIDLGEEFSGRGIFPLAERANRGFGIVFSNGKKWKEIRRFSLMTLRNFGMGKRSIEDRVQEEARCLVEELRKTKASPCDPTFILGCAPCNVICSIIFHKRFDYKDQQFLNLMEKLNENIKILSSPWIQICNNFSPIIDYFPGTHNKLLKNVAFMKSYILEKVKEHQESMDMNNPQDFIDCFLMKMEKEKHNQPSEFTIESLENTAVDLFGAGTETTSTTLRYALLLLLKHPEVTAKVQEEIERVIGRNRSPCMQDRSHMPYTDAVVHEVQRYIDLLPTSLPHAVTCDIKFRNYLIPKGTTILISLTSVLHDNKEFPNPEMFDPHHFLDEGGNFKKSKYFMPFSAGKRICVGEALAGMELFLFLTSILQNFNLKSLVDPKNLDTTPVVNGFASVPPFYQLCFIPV
Sequence of Cytochrome P450 2C19 (P33261 whole entry): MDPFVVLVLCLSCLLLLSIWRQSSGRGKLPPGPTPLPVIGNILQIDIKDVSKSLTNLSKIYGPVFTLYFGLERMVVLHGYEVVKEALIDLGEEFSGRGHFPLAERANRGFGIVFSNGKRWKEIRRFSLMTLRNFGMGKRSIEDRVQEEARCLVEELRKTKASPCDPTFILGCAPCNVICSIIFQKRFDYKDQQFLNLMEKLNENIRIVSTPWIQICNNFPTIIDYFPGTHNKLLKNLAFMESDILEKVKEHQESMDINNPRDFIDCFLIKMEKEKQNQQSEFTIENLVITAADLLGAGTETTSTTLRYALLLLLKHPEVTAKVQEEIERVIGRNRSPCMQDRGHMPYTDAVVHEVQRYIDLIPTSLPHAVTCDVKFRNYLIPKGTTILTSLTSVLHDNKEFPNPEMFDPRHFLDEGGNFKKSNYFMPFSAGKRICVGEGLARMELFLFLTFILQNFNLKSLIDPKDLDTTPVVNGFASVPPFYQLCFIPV

Consider `C1=C(CS/C(=N\C2CCCCC2)NC23CC4CC(CC(C4)C2)C3)N2CCN=C2S1`, for which the IC50 was 1870 nM in [1] and 304 nM in data set [2].

In the case of `C1=C(CS/C(=N\C2CCCCC2)NC2CCCCC2)N2CCCN=C2S1`, the IC50 in [1] was 185 nM; in data set [2] it was 57 nM.

Consider `C1=C(CS/C(=N\C2CCCC2)NC2CCCC2)N2CCN=C2S1`, for which the IC50 turned out to be 3830 nM in [1] and 493 nM in [2].

Turning to `c1cc(CN2CCCNCCNCCCNCC2)ccc1CN1CCCNCCNCCCNCC1` [PLERIXAFOR], in data set [3], the IC50 was 3 nM and the IC90 came to 50 nM.

For the molecule `CC(C)(C)C1CCC(NC(=NC2CCCCC2)SCC2=CSC3=NCCN23)CC1` (stereo unspecified), the IC50 in [1] was 1530 nM; in data set [2], 437 nM.

Turning to `C1=C(CS/C(=N\C2CCCCC2)NC2CCCCCCC2)N2CCN=C2S1`, the IC50 is 28 nM in data set [1] and 8 nM in [2].

In the case of `c1ccc(CS/C(=N\C2CCCCC2)NC2CCCCC2)cc1`, the IC50 in [1] and in [2] was above 10000 nM each time.

Regarding `C1=C(CSC(=NC2CCCCC2)NC2CCCCCC2)N2CCN=C2S1`, the values for the IC50 in [1], in [2] and in [3] were 28 nM, 6.6 nM and 40 nM, respectively. For the same molecule, in data set [3], the IC90 is 1140 nM.

As for `NC(N)=NCCC[C@@H]1NC(=O)[C@H](CCCN=C(N)N)NC(=O)[C@@H](Cc2ccc(O)cc2)NC(=O)CNC(=O)[C@H](c2ccc3ccccc3c2)NC1=O`, the IC50 was 109 nM in [1] and 1440 nM in data set [4].

In the case of `CC1(C)CN2C(CS/C(=N\C3CCCCCC3)NC3CCCCCC3)=CSC2=N1`, the results for the IC50 in [1], in data set [2] and in data set [3] were 8.8 nM, 2.1 nM and 10 nM, respectively. In [3], the IC90 was found to be 130 nM.

Turning to `CN(/C(=N/C1CCCCC1)SCC1=CSC2=NCCN12)C1CCCCC1`, the IC50 is 3380 nM in [1], 931 nM in data set [2] and above 100000 nM in data set [3]. Further, the IC90 in data set [3] is above 100000 nM.

As for `C1=C(CS/C(=N\C2CCCCCC2)NC2CCCCCC2)N2CCN=C2S1`, the IC50 in data set [1] was determined as 25 nM; in data set [2] it was 3.1 nM; in data set [3], 50 nM. Further, the IC90 in data set [3] stood at 820 nM.

Turning to `C1=C(CSC(=NC2CCCCC2)NC2CCCC2)N2CCN=C2S1`, the half-inhibitory concentration (IC50) in data set [1] is 372 nM; in [2], 173 nM; in data set [3] it was 470 nM. Moreover, the IC90 in data set [3] was above 100000 nM.

As for `CCCCCCNC(=NC1CCCCC1)SCC1=CSC2=NCCN12`, the IC50 in data set [1] amounted to 855 nM; in [2], 75 nM.

Consider `C1=C(CSC(=NC2CCCCC2)NC2C3CC4CC(C3)CC2C4)N2CCN=C2S1` (stereo unspecified), for which the IC50 in data set [1] was found to be 81 nM; in data set [2] it was 13 nM.

On to `c1ccc(CNC(=NC2CCCCC2)SCC2CSC3=NCCN32)cc1` (stereo unspecified), for which the IC50 in [1] turned out to be 10000 nM; in data set [2] it was 2220 nM.

As for `CC(C)/N=C(/NC(C)C)SCC1=CSC2=NCCN12`, in data set [1], the IC50 is above 10000 nM.

In the case of `C1=C(CS/C(=N\C2CCCCC2)Nc2ccccc2)N2CCN=C2S1`, the values for the IC50 in data set [1] and in data set [2] were above 10000 nM and 5270 nM, respectively.

On to `C/N=c1/scc(CS/C(=N\C2CCCCC2)NC2CCCCC2)n1C`, for which the IC50 is above 10000 nM in data set [1] and 9130 nM in data set [2].

`CC1(C)CN2C(CS/C(=N\C3CCCCC3)NC3CCCCC3)=CSC2=N1`: the IC50 was 11 nM in data set [4]; above 10000 nM in data set [5]; above 10000 nM in [6]; 5200 nM in data set [7]; 400 nM in data set [8]; above 10000 nM in data set [9]. Further, in data set [3], the IC50 was 7 nM. This molecule also showed a pKa in data set [10] of 8. In data set [11], this molecule gave a logP of 4.5. The same molecule registered a logD in data set [12] of 1.2. Also, the microsomal CLint in [13] came out at 149 µL/min/mg; in data set [14], 342 µL/min/mg. The solubility in data set [15] and in data set [16] was above 5000 µg/mL throughout. Besides, the results for the fraction unbound in data set [17] and in [18] were 0.2 and 0.46, respectively. Further, in data set [19], the bioavailability is 32%. For the same molecule, in data set [20], the Tmax is 0.5 h. The molecule further gave a half-life in [21] of 7.6 h. Also, in data set [3], the IC90 was found to be 100 nM.

`C1=C(CS/C(=N\C2CCCCCCC2)NC2CCCCCCC2)N2CCN=C2S1`: the IC50 in data set [1] turned out to be 27 nM; in data set [2] it was 5.3 nM.

Consider `c1ccc2c(c1)nc1scc(CS/C(=N\C3CCCCC3)NC3CCCCC3)n12`, for which the IC50 was above 10000 nM in data set [1] and 8120 nM in data set [2].
